{"source": "paper PMC2917810", "about": "(Chemical biology & drug design, 2008)", "key": {"RGS4Δ51N": {"target": "T1, RGS4Δ51N (Homo sapiens, UniProt P49798)", "T1 sequence (P49798 52-205 limits assumed)": "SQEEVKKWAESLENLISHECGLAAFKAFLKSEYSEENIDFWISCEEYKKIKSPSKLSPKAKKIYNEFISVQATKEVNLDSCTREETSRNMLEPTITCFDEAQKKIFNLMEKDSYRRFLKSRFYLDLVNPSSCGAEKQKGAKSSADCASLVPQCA", "assay": "Single turnover RGS-stimulated Gαo GTPase", "assay_type": "biochemical", "conditions": "for inhibition of RGS4 activity (rate of RGS stimulated Gαo GTP hydrolysis): purified proteins, mean ± S.E.M., n ≥3, SEM; for activity on RGS4 GAP activity: single turnover GAP assay, RGS4Δ51N 75–125 nM", "in_short": "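Single-turnover GTP hydrolysis by purified rat His6-Gαo with γ[32P]GTP, stimulated by human MBP-His6-RGS4Δ51N (75–125 nM). Soluble disulfide-cyclized peptides (≥95% pure) were tested at 50 μM, or lower where solubility limited. Rates came from time courses, reported as percent decrease in the RGS-stimulated rate; IC50 estimated from these single-concentration inhibitions. Mean ± S.E.M., n ≥3; t-test.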"}, "[1]": {"assay": "Solubility and aggregation of soluble peptides", "assay_type": "physicochemical"}, "RGS16": {"tested_on": "RGS16", "assay": "Single turnover GAP assay, RGS16", "assay_type": "biochemical, human", "conditions": "RGS16 1.5 μM", "in_short": "(§1)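 Single-turnover GTP hydrolysis by purified rat His6-Gαo with γ[32P]GTP, with or without RGS. The RGS proteins were human MBP-His6 constructs, purified on amylose then Ni-NTA: full-length RGS16 at 1.5 μM, RGS19Δ11C at 200 nM, and the RGS7 RGS domain (nucleotides 915–1359) at 500 nM. Test peptides were soluble, cyclized, and ≥95% pure.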"}, "RGS7box": {"tested_on": "RGS7box", "assay": "Single turnover GAP assay, RGS7", "assay_type": "biochemical, human", "conditions": "RGS7box 500 nM", "in_short": "as §1"}, "RGS4 [2]": {"tested_on": "RGS4", "conditions": "cited from earlier work"}, "RGS4 [3]": {"tested_on": "RGS4", "conditions": "membrane based steady state GTPase assay; cited from earlier work"}, "RGS4Δ51N-Alexa Fluor 532": {"tested_on": "RGS4Δ51N-Alexa Fluor 532", "assay": "FACScan flow cytometry binding of bead-bound peptides", "set-up": "species or system human", "conditions": "peptides on beads, 25 nM RGS4Δ51N-Alexa Fluor 532", "in_short": "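Hit peptides resynthesized and disulfide-cyclized on 20 μm TentaGel beads; about 5 × 10^3 beads per sample (at most 5 nmoles peptide) washed, then incubated with RGS4Δ51N-Alexa Fluor 532 for at least 15 min at room temperature, protected from light. FACScan gated on acetylated TentaGel control beads, no compensation; their signal subtracted as background. Duplicates; one-way ANOVA with Bonferroni post-test.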"}}, "note": "Like-named read-outs stand apart in the source and are kept apart here. Positions of bridges follow the written chain, without caps; N, C: chain ends. Residues, ends and D or L forms follow the SMILES beside them.", "data": [{"compound": "1nd: free N-terminal, disulfide bridged version of hit 1 (H-YNCQGECE-NH2; disulfide 3-7; SMILES NC(=O)CC[C@@H]1NC(=O)[C@@H](NC(=O)[C@H](CC(N)=O)NC(=O)[C@@H](N)Cc2ccc(O)cc2)CSSC[C@@H](C(=O)N[C@@H](CCC(=O)O)C(N)=O)NC(=O)[C@H](CCC(=O)O)NC(=O)CNC1=O)", "values": [{"measurement": "inhibition of RGS4 activity (rate of RGS stimulated Gαo GTP hydrolysis)", "setting": "RGS4Δ51N; 50 μM peptide in solution", "value": "33 ± 15", "unit": "%"}]}, {"compound": "2al: acetylated linear version of peptide 2 (Ac-GTCFGTCW-NH2; cysteine pairing not given here)", "values": [{"measurement": "activity on RGS4 GAP activity", "setting": "RGS4Δ51N", "value": "inactive"}]}, {"compound": "2nl: free N-terminal linear version of peptide 2 (H-GTCFGTCW-NH2; cysteine pairing not given here)", "values": [{"measurement": "activity on RGS4 GAP activity", "setting": "RGS4Δ51N", "value": "inactive"}]}, {"compound": "4nd: free N-terminal, disulfide bridged version of hit 4 (H-KVCMGGCT-NH2; disulfide 3-7; SMILES CSCC[C@@H]1NC(=O)[C@@H](NC(=O)[C@@H](NC(=O)[C@@H](N)CCCCN)C(C)C)CSSC[C@@H](C(=O)N[C@H](C(N)=O)[C@@H](C)O)NC(=O)CNC(=O)CNC1=O)", "values": [{"measurement": "inhibition of RGS4 activity (rate of RGS stimulated Gαo GTP hydrolysis)", "setting": "RGS4Δ51N; 50 μM peptide in solution", "value": "33 ± 16", "unit": "%"}]}, {"compound": "14nd: free N-terminal, disulfide bridged version of hit 14 (H-KHCYGFCK-NH2; disulfide 3-7; SMILES NCCCC[C@H](NC(=O)[C@@H]1CSSC[C@H](NC(=O)[C@H](Cc2c[nH]cn2)NC(=O)[C@@H](N)CCCCN)C(=O)N[C@@H](Cc2ccc(O)cc2)C(=O)NCC(=O)N[C@@H](Cc2ccccc2)C(=O)N1)C(N)=O)", "values": [{"measurement": "solubility", "setting": "[1]; could not be tested at 50 μM in GAP assay, solubility verified by HPLC", "value": "limited by solubility"}]}, {"compound": "CC(=O)NCC(=O)N[C@H](C(=O)N[C@H]1CSSC[C@@H](C(=O)N[C@@H](Cc2c[nH]c3ccccc23)C(N)=O)NC(=O)[C@H]([C@@H](C)O)NC(=O)CNC(=O)[C@H](Cc2ccccc2)NC1=O)[C@@H](C)O", "note": "[2ad, Ac-Gly-Thr-c[Cys-Phe-Gly-Thr-Cys]-Trp-NH2, S-S] (Ac-GTCFGTCW-NH2; disulfide 3-7)", "values": [{"measurement": "IC50", "setting": "RGS4Δ51N", "value": "~50", "unit": "µM"}, {"measurement": "inhibition of RGS4 activity (rate of RGS stimulated Gαo GTP hydrolysis)", "setting": "RGS4Δ51N; 25 μM peptide (limited by solubility)", "value": "30 ± 12", "unit": "%"}, {"measurement": "activity against RGS16", "setting": "RGS16", "value": "inactive"}, {"measurement": "solubility", "setting": "[1]", "value": "limited by solubility"}, {"measurement": "activity against RGS7", "setting": "RGS7box", "value": "inactive"}]}, {"compound": "C[C@@H](O)[C@@H]1NC(=O)CNC(=O)[C@H](Cc2ccccc2)NC(=O)[C@@H](NC(=O)[C@@H](NC(=O)CN)[C@@H](C)O)CSSC[C@@H](C(=O)N[C@@H](Cc2c[nH]c3ccccc23)C(N)=O)NC1=O", "note": "[2nd, Gly-Thr-c[Cys-Phe-Gly-Thr-Cys]-Trp-NH2, S-S] (H-GTCFGTCW-NH2; disulfide 3-7)", "values": [{"measurement": "IC50", "setting": "RGS4Δ51N", "value": "~50", "unit": "µM"}, {"measurement": "inhibition of RGS4 activity (rate of RGS stimulated Gαo GTP hydrolysis)", "setting": "RGS4Δ51N; 50 μM peptide in solution", "value": "48 ± 7", "unit": "%"}, {"measurement": "activity against RGS16", "setting": "RGS16", "value": "inactive"}, {"measurement": "activity against RGS7", "setting": "RGS7box", "value": "inactive"}]}, {"compound": "Ac-Val-Lys-[Cys-Thr-Gly-Phe-Cys]-Glu-NH2, S-S (disulfide) [peptide 20 in Roof et al]", "values": [{"measurement": "inhibited RGS4 GAP activity", "setting": "RGS4 [2]; at 100 μM", "value": "~40", "unit": "%"}]}, {"compound": "Ac-Val-Lys-c[Cys-Thr-Gly-Ile-Cys]-Glu-NH2, S-S (disulfide) [YJ34, reference compound]", "values": [{"measurement": "solubility", "setting": "[1]", "value": "limited by solubility"}, {"measurement": "IC50", "setting": "RGS4 [3]", "value": 26, "unit": "µM"}]}, {"compound": "Ac-Val-Lys-c[Cys-Thr-Ser-Ile-Cys]-Glu-NH2, S-S (disulfide) [BR2]", "values": [{"measurement": "activity as RGS4 inhibitor", "setting": "RGS4 [2]", "value": "inactive"}]}, {"compound": "KLc[CHGYC]H-NH2, S-S (disulfide) [compound 11]", "values": [{"measurement": "aggregation", "setting": "[1]; not evaluated in GAP assay for this reason", "value": "signs of aggregation"}]}, {"compound": "KVc[CMGGC]T-NH2, S-S (disulfide) [compound 4]", "values": [{"measurement": "activity on RGS4 GAP activity", "setting": "RGS4Δ51N", "value": "little effect"}, {"measurement": "binding to RGS4Δ51N in FACScan assay", "setting": "RGS4Δ51N-Alexa Fluor 532", "value": "bound RGS4 so well"}]}]}
